Experimental data taken from publication PMC5689172 (Biochemistry and Biophysics Reports, 2016).
In brackets after ≈: the same amount, converted by molar mass. Read-outs that look alike come from different tables or passages of the source.

How the values were obtained:
A. hydrophila = assay: Antimicrobial activity, agar dilution method; format: cell-based; conditions: Aeromonas hydrophila
Summary of the method: (§1)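 Test compound in DMSO, mixed with Mueller–Hinton broth, two-fold serially diluted, and incorporated into MH agar at final 0.25–256 μg/mL. Agar with 0.5% DMSO served as reagent control. Organisms were grown overnight in MH broth at 37 °C, diluted in normal saline to 0.5 McFarland (1.5×10⁸ CFU/mL), and inoculated onto plates. Plates were incubated at 37 °C for 24–48 h, then MIC was recorded.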

L. monocytogenes = assay: Antimicrobial activity, agar dilution method; format: cell-based; conditions: Listeria monocytogenes
Summary of the method: as §1

S. aureus ATCC 29213 = assay: Antimicrobial activity, agar dilution method; format: cell-based; conditions: Staphylococcus aureus, ATCC29213
Summary of the method: as §1

B. cereus = assay: Antimicrobial activity, agar dilution method; format: cell-based; conditions: Bacillus cereus
Summary of the method: as §1

P. stutzeri ATCC 17587 = assay: Antimicrobial activity, agar dilution method; format: cell-based, Pseudomonas stutzeri; conditions: Stutzerimonas stutzeri, ATCC17587
Summary of the method: as §1

S. aureus ATCC 25923 = assay: Antimicrobial activity, agar dilution method; format: cell-based; conditions: Staphylococcus aureus, ATCC25923
Summary of the method: as §1

C. albicans ATCC 90028 = assay: Antimicrobial activity, agar dilution method; format: cell-based; conditions: Candida albicans, ATCC90028
Summary of the method: as §1

E. faecalis ATCC 29212 = assay: Antimicrobial activity, agar dilution method; format: cell-based; conditions: Enterococcus faecalis, ATCC29212
Summary of the method: as §1

S. dysenteriae = assay: Antimicrobial activity, agar dilution method; format: cell-based; conditions: Shigella dysenteriae
Summary of the method: as §1

diploid fungi and yeast = assay: Antimicrobial activity, agar dilution method, summarised over the group; format: cell-based, Candida albicans; conditions: Saccharomyces cerevisiae, ATCC2601|ATCC90028
Summary of the method: as §1

M. luteus ATCC 10240 = assay: Antimicrobial activity, agar dilution method; format: cell-based; conditions: Micrococcus luteus, ATCC10240
Summary of the method: as §1

M. morganii = assay: Antimicrobial activity, agar dilution method; format: cell-based; conditions: Morganella morganii
Summary of the method: as §1

Cytotoxicity, MTT assay = format: cell-based; conditions: human, MRC-5 cells (normal embryonic lung cell line)
S. marcescens ATCC 8100 = assay: Antimicrobial activity, agar dilution method; format: cell-based; conditions: Serratia marcescens, ATCC8100
Summary of the method: as §1

[1] = system: S. epidermidis ATCC 12228; assay: Antimicrobial activity, agar dilution method; format: cell-based; conditions: Staphylococcus epidermidis, ATCC12228
Summary of the method: as §1

P. aeruginosa ATCC 27853 = assay: Antimicrobial activity, agar dilution method; format: cell-based, Pseudomonas aeruginosa
Summary of the method: as §1

[2] = system: K. pneumoniae ATCC 700603; assay: Antimicrobial activity, agar dilution method; format: cell-based; conditions: Klebsiella pneumoniae, ATCC700603
Summary of the method: as §1

S. Enteritidis = assay: Antimicrobial activity, agar dilution method; format: cell-based; conditions: Salmonella enterica
Summary of the method: as §1

[3] = system: S. putrefaciens ATCC 8071; assay: Antimicrobial activity, agar dilution method; format: cell-based; conditions: Shewanella putrefaciens, ATCC8071
Summary of the method: as §1

E. faecalis ATCC 33186 = assay: Antimicrobial activity, agar dilution method; format: cell-based; conditions: Enterococcus faecalis, ATCC33186
Summary of the method: as §1

B. subtilis ATCC 6633 = assay: Antimicrobial activity, agar dilution method; format: cell-based; conditions: Bacillus subtilis, ATCC6633
Summary of the method: as §1

[4] = system: A. xylosoxidans ATCC 27061; assay: Antimicrobial activity, agar dilution method; format: cell-based; conditions: Achromobacter xylosoxidans, ATCC27061
Summary of the method: as §1

[5] = system: S. Typhimurium ATCC 13311; assay: Antimicrobial activity, agar dilution method; format: cell-based; conditions: Salmonella enterica, ATCC13311|TYPHIMURIUM
Summary of the method: as §1

[6] = system: C. diphtheriae NCTC 10356; assay: Antimicrobial activity, agar dilution method; format: cell-based; conditions: Corynebacterium diphtheriae, NCTC10356
Summary of the method: as §1

C. freundii = assay: Antimicrobial activity, agar dilution method; format: cell-based; conditions: Citrobacter freundii
Summary of the method: as §1

E. coli ATCC 25922 = assay: Antimicrobial activity, agar dilution method; format: cell-based; conditions: Escherichia coli, ATCC25922
Summary of the method: as §1

[7] = system: S. Choleraesuis ATCC 10708; assay: Antimicrobial activity, agar dilution method; format: cell-based; conditions: Salmonella enterica, ATCC10708|CHOLERAESUIS
Summary of the method: as §1

P. shigelloides = assay: Antimicrobial activity, agar dilution method; format: cell-based; conditions: Plesiomonas shigelloides
Gram-negative bacteria = assay: Antimicrobial activity, agar dilution method, summarised over the group; format: cell-based
Summary of the method: as §1

[8] = Antioxidant activity, DPPH radical scavenging assay; format: biochemical; conditions: read-out: RSA IC50, 30 min, 517 nm
Summary of the method: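 Sample solution (test compound, 1 mg/mL in DMSO) was mixed with 0.1 mM DPPH in methanol and kept 30 min in the dark. Absorbance was read at 517 nm. Radical scavenging activity (%) = [1 − Abs(sample)/Abs(control)] × 100. α-Tocopherol was the positive control.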

S. cerevisiae ATCC 2601 = assay: Antimicrobial activity, agar dilution method; format: cell-based; conditions: Saccharomyces cerevisiae, ATCC2601
Summary of the method: as §1

MRC-5 cell line = conditions: read-out: Cytotoxicity IC50; MRC-5 cells, MTT; cited from earlier work
[9] = system: twenty-seven strains of microorganisms; format: cell-based; conditions: Saccharomyces cerevisiae
Summary of the method: as §1

Gram-positive bacteria = assay: Antimicrobial activity, agar dilution method, summarised over the group; format: cell-based
Summary of the method: as §1

[10] = read-out: SOD (superoxide dismutase) activity IC50; cited from earlier work
[11] = Pseudomonas aeruginosa, ATCC27853

Compound	MIC (A. hydrophila) [µM]	MIC (L. monocytogenes) [µM]	MIC (S. aureus ATCC 29213) [µM]	MIC (B. cereus) [µM]	MIC (P. stutzeri ATCC 17587) [µM]	MIC (S. aureus ATCC 25923) [µM]	MIC (C. albicans ATCC 90028) [µM]	MIC (E. faecalis ATCC 29212) [µM]	MIC (S. dysenteriae) [µM]	MIC (M. luteus ATCC 10240) [µM]	MIC (M. morganii) [µM]	MIC (S. marcescens ATCC 8100) [µM]	MIC [1] [µM]	MIC (P. aeruginosa ATCC 27853; [11]) [µM]	MIC [2] [µM]	MIC (S. Enteritidis) [µM]	MIC [3] [µM]	MIC (E. faecalis ATCC 33186) [µM]	MIC (B. subtilis ATCC 6633) [µM]	MIC [4] [µM]	other results
Nc1ccc(O)c2ncccc12 [5-amino-8HQ (8), 5-Amino-8-hydroxyquinoline]	275 (≈ 44 µg/mL)	275 (≈ 44 µg/mL)	275 (≈ 44 µg/mL)	275 (≈ 44 µg/mL)	1100 (≈ 176 µg/mL)	275 (≈ 44 µg/mL)	1100 (≈ 176 µg/mL)	1100 (≈ 176 µg/mL)	1100 (≈ 176 µg/mL)	275 (≈ 44 µg/mL)	1100 (≈ 176 µg/mL)	1100 (≈ 176 µg/mL)	275 (≈ 44 µg/mL)	1100 (≈ 176 µg/mL)	1100 (≈ 176 µg/mL)	1100 (≈ 176 µg/mL)	1100 (≈ 176 µg/mL)	1100 (≈ 176 µg/mL)	275 (≈ 44 µg/mL)	549 (≈ 88 µg/mL)	MIC (diploid fungi and yeast): ≥ 645 µM; IC50 at 48 h (Cytotoxicity, MTT assay): 22.1 ± 1.02 µM; MIC [5]: 1100 µM (≈ 176 µg/mL); MIC [6]: 1100 µM (≈ 176 µg/mL); MIC (C. freundii): 1100 µM (≈ 176 µg/mL); MIC (E. coli ATCC 25922): 1100 µM (≈ 176 µg/mL); MIC [7]: 1100 µM (≈ 176 µg/mL); MIC (P. shigelloides; P. shigelloides, agar dilution): 1100 µM (≈ 176 µg/mL); MIC (Gram-negative bacteria): 1100 µM (≈ 176 µg/mL); IC50 [8]: 8.71 µM; MIC (S. cerevisiae ATCC 2601): 1100 µM (≈ 176 µg/mL)
Oc1cccc2cccnc12 [8HQ (1), 8-Hydroxyquinoline]	110 (≈ 16 µg/mL)	3.44 (≈ 0.499 µg/mL)	6.89 (≈ 1 µg/mL)	13.8 (≈ 2 µg/mL)	220 (≈ 32 µg/mL)	6.89 (≈ 1 µg/mL)	13.8 (≈ 2 µg/mL)	13.8 (≈ 2 µg/mL)	220 (≈ 32 µg/mL)	13.8 (≈ 2 µg/mL)	882 (≈ 128 µg/mL)	220 (≈ 32 µg/mL)	6.89 (≈ 1 µg/mL)	> 1760	882 (≈ 128 µg/mL)	882 (≈ 128 µg/mL)	220 (≈ 32 µg/mL)	13.8 (≈ 2 µg/mL)	6.89 (≈ 1 µg/mL)	55.1 (≈ 8 µg/mL)	IC50 (MRC-5 cell line): 6.27 µM; MIC (P. aeruginosa ATCC 27853; P. aeruginosa ATCC 27853, agar dilution): >1763.57 µM; MIC [9]: 3.44 to 13.8 µM (≈ 0.499 to 2 µg/mL); MIC (Gram-positive bacteria): 3.44 to 13.8 µM (≈ 0.499 to 2 µg/mL); MIC [5]: 220 µM (≈ 32 µg/mL); MIC [6]: 13.8 µM (≈ 2 µg/mL); MIC (C. freundii): 220 µM (≈ 32 µg/mL); MIC (E. coli ATCC 25922): 220 µM (≈ 32 µg/mL); MIC [7]: 882 µM (≈ 128 µg/mL); MIC (P. shigelloides): 13.8 µM (≈ 2 µg/mL); MIC (Gram-negative bacteria): 110 to 882 µM (≈ 16 to 128 µg/mL); MIC (Gram-negative bacteria; [11]): 13.8 to 882 µM (≈ 2 to 128 µg/mL); IC50 [10]: 91.8 µM; IC50 [8]: 615 µM; MIC (S. cerevisiae ATCC 2601): 13.8 µM (≈ 2 µg/mL)
Oc1c(I)cc(Cl)c2cccnc12 [CQ (6), clioquinol]	26.2 (≈ 8 µg/mL)	26.2 (≈ 8 µg/mL)	26.2 (≈ 8 µg/mL)	26.2 (≈ 8 µg/mL)	105 (≈ 32 µg/mL)	26.2 (≈ 8 µg/mL)	26.2 (≈ 8 µg/mL)	26.2 (≈ 8 µg/mL)	838 (≈ 256 µg/mL)	26.2 (≈ 8 µg/mL)	838 (≈ 256 µg/mL)	26.2 (≈ 8 µg/mL)	26.2 (≈ 8 µg/mL)	> 838	> 838	105 (≈ 32 µg/mL)	26.2 (≈ 8 µg/mL)	26.2 (≈ 8 µg/mL)	26.2 (≈ 8 µg/mL)	26.2 (≈ 8 µg/mL)	IC50 at 48 h (Cytotoxicity, MTT assay): 76.17 ± 0.23 µM; MIC (Gram-positive bacteria): 26.2 µM (≈ 8 µg/mL); MIC [5]: 838 µM (≈ 256 µg/mL); MIC [6]: 26.2 µM (≈ 8 µg/mL); MIC (C. freundii): 419 µM (≈ 128 µg/mL); MIC (E. coli ATCC 25922): 26.2 µM (≈ 8 µg/mL); MIC [7]: > 838 µM; MIC (P. shigelloides; P. shigelloides, agar dilution): 26.2 µM (≈ 8 µg/mL); IC50 [8]: 366 µM; MIC (S. cerevisiae ATCC 2601): 26.2 µM (≈ 8 µg/mL)
Oc1ccc(Cl)c2cccnc12 [Cloxyquin (3), cloxyquin]	44.5 (≈ 8 µg/mL)	5.57 (≈ 1 µg/mL)	89.1 (≈ 16 µg/mL)	44.5 (≈ 8 µg/mL)	178 (≈ 32 µg/mL)	89.1 (≈ 16 µg/mL)	178 (≈ 32 µg/mL)	89.1 (≈ 16 µg/mL)	178 (≈ 32 µg/mL)	22.3 (≈ 4 µg/mL)	178 (≈ 32 µg/mL)	89.1 (≈ 16 µg/mL)	22.3 (≈ 4 µg/mL)	> 1430	713 (≈ 128 µg/mL)	178 (≈ 32 µg/mL)	178 (≈ 32 µg/mL)	89.1 (≈ 16 µg/mL)	22.3 (≈ 4 µg/mL)	89.1 (≈ 16 µg/mL)	IC50 at 48 h (Cytotoxicity, MTT assay): 81.7 ± 0.96 µM; MIC (Gram-positive bacteria): 5.57 to 89.1 µM (≈ 1 to 16 µg/mL); MIC [5]: 178 µM (≈ 32 µg/mL); MIC [6]: 22.3 µM (≈ 4 µg/mL); MIC (C. freundii): 178 µM (≈ 32 µg/mL); MIC (E. coli ATCC 25922): 89.1 µM (≈ 16 µg/mL); MIC [7]: 713 µM (≈ 128 µg/mL); MIC (P. shigelloides; P. shigelloides, agar dilution): 11.1 µM (≈ 2 µg/mL); IC50 [8]: 1050 µM; MIC (S. cerevisiae ATCC 2601): 89.1 µM (≈ 16 µg/mL)
